Assay outcomes deposited in PubChem BioAssay by several laboratories.
Compounds with a hit are over-represented: about 3.5% of the library has one in this group of screens.
KLK5 inh – kallikrein 5 (human) inhibition | Q9Y337 | recombinant hK5, fluorogenic AMC substrate cleavage | inhibition, % at 5 µM | hit rate 0.59% among 210,000;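 active = inhibition of 40% or more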
Thrombin inh – blocks human thrombin protease activity | P00734 | alpha-thrombin, Boc-VPR-AMC fluorogenic substrate cleavage | inhibition, % at 5 µM | hit rate 0.26% among 220,000;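 active = inhibition at or above 40%; inactive = inhibition below 40%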
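System: human alpha-thrombin protein; Compound dosing: one concentration per compound, 5 µM, with 0.2% DMSO; Timing: reaction at room temperature; Technique: AMC fluorescence, 355/460 nm; Controls: enzyme without compound as high, wells lacking enzyme as low.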
STAT3 act-1 – STAT3 signaling activation. hit rate 0.91% among 190,000. U3A cells, IL-6 STAT3-luciferase reporter, luminescence; 100% = signal with IL-6 EC80 alone. activation (% of control), % at 5.6 µM;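 active = activation above the screen-wide mean of compound activation plus 3 SD, cut at about 130% in these data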
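Assay system – human STAT1-deficient U3A cells with stable STAT3-luciferase reporter · Also added – IL-6 (33 ng/mL) · Schedule – compound 1 h, then IL-6 6 h at 37 °C · Technique – reporter luminescence signal · Evaluation – % activation versus median of IL-6-stimulated wells · Benchmarks – IL-6-only wells as 100% reference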
AHR activator – human AHR activation; P35869; AHR-responsive luciferase reporter cells, luminescence; activation, % at 5 µM; hit rate 2.5% among 320,000; in the data active = activation above about 47%
Target sequence (P35869 whole entry, looked up): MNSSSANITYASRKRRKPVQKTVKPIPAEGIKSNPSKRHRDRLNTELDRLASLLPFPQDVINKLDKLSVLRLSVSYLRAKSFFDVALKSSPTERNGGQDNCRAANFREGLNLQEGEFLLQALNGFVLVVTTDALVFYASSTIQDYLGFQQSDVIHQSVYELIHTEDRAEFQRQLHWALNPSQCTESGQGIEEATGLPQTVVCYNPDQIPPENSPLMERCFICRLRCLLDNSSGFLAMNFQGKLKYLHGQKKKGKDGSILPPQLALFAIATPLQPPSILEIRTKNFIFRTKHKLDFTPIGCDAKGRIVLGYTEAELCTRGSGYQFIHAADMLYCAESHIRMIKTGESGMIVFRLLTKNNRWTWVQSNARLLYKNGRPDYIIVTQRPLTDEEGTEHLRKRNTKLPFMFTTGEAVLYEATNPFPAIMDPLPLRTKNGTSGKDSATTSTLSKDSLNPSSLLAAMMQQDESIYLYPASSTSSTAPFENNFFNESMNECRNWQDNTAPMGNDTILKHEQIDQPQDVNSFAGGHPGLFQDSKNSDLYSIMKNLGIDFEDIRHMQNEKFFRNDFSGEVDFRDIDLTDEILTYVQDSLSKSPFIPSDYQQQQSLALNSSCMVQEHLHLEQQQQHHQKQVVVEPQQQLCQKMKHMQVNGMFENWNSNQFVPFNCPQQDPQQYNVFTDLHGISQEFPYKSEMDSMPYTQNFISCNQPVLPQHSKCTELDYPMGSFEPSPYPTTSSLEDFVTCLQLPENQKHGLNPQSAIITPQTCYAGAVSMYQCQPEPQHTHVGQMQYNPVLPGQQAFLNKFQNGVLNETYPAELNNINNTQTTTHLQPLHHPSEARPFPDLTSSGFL
FXIa inh 1536 – inhibitors of human coagulation factor XIa | P03951 | purified FXIa, Boc-Glu-Ala-Arg-AMC fluorogenic substrate | inhibition, % at 5 µM | hit rate 0.14% among 220,000;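 active = inhibition of at least 40%; inactive = inhibition below 40%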;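 also: fluorescence of freed AMC excited at 355 nm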
FXIIa inh – blocks human coagulation factor XIIa protease activity | P00748 | purified FXIIa, Boc-QGR-AMC fluorogenic substrate, 2 h | inhibition, % at 5 µM | hit rate 0.3% among 220,000; in the data active = inhibition above about 40%
STAT3 act-2 – confirmation of STAT3 signaling activators; U3A STAT3-luciferase reporter, IL-6 potentiation, luminescence; U3A cells lack STAT1; 100 means same as IL-6 alone; shares compounds with STAT3 act-1; hit rate 64% among 1,200; potentiation (% of control), % at 5.7 µM; AID 1267;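 active = percent activation of the STAT3 luciferase reporter above a set limit taken from the earlier primary screen, cut at about 130% in these data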
NFkB act 2 – NF-kappaB activation in STAT3 activator counter-screen; shares compounds with STAT3 act-1; human cells, NF-kappaB reporter activation; activation (% of control), % at 5.7 µM; hit rate 11% among 1,200; in the data active = activation above about 120%;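 also: reporter induced by TNF-alpha stimulation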
STAT1 act – STAT1 activation in STAT3 activator counter-screen; activation (% of control), % at 5.7 µM; AID 1318; NIH 3T3 STAT1-luciferase reporter, IFN-gamma, luminescence; hit rate 13% among 1,200; shares compounds with STAT3 act-1;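 active = activation above the solvent-only control well mean plus 3 SD, set per screening run, cut at about 120% in these data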
Each line names hits and unclear results; the compound was inactive in the other large screens (follow-up assays come after a bar, where shown); ! = a repeat was not active.

CCOC(=O)C1=C(NC(=S)NC(=O)c2ccccc2)c2ccccc2CC1C(C)C (stereo unspecified)	STAT3 act-1 139.1 | STAT3 act-2 inactive | NFkB act 2 inactive | STAT1 act inactive
COc1ccc(CCc2nnc(CCC(=O)NCc3cnc4ccccn34)o2)cc1	none
CC(C)=C1C2C=CC1C(C(=O)Nc1cccc(C)c1)C2C(=O)O (stereo unspecified)	STAT3 act-1 160 | STAT3 act-2 145 | NFkB act 2 inactive | STAT1 act inactive
Cc1cc(NS(=O)(=O)c2ccc(NC(=O)c3oc4ccccc4c3C)cc2)no1	STAT3 act-1 145 | STAT3 act-2 inactive | NFkB act 2 inactive | STAT1 act inactive
CCOC(=O)c1c2n(c3ccc(O)cc13)CCC2	STAT3 act-1 163 | STAT3 act-2 inactive | NFkB act 2 inactive | STAT1 act inactive
CN1/C(=C\C=Nc2ccc3ccccc3c2)C(C)(C)c2ccccc21	STAT3 act-1 148, AHR activator 55 | STAT3 act-2 inactive | NFkB act 2 inactive | STAT1 act inactive
COc1ccc2nc(C)cc(SCC(=O)O)c2c1	STAT3 act-1 140! | STAT3 act-2 inactive | NFkB act 2 inactive | STAT1 act inactive
Clc1ccccc1OCc1nc(-c2ccc(Br)o2)no1	STAT3 act-1 137, AHR activator 61 | STAT3 act-2 inactive | NFkB act 2 inactive | STAT1 act 125
O=c1oc(-c2cccs2)nc2scc(-c3cccs3)c12	STAT3 act-1 139.7 | STAT3 act-2 inactive | NFkB act 2 inactive | STAT1 act inactive
CN(C)c1ccc(P(=O)(Nc2ccccc2)N2CCOCC2)c(NC(=O)c2cccs2)c1 (stereo unspecified)	STAT3 act-1 136 | STAT3 act-2 140 | NFkB act 2 inactive | STAT1 act inactive
O=C(CNS(=O)(=O)c1ccc(Br)s1)N1CCC(N2CCCCC2)CC1	none
Cn1c(-c2ccc(F)cc2)cnc1SCC(=O)Nc1ccccc1	none
C=CCNC(=O)Cc1ccc(S(=O)(=O)N2CCOCC2)s1	none (no result: KLK5 inh, Thrombin inh, STAT3 act-1, FXIa inh 1536, FXIIa inh)
O=C(COc1ccccc1Cl)Nc1cc(Cl)ccc1O	STAT3 act-1 166 (no result: AHR activator) | STAT3 act-2 161 | NFkB act 2 inactive | STAT1 act inactive
Cc1cccc([N+](=O)[O-])c1NC(=O)CSc1nnc2ccccn12	none (no result: KLK5 inh, Thrombin inh, STAT3 act-1, FXIa inh 1536, FXIIa inh)
Cn1c(-c2ccccc2)cnc1SCC(=O)N1CCCc2ccccc21	none
COc1ccc(/C=C(/NC(=O)c2ccccc2)C(=O)N2CCOCC2)cc1OC	none (no result: KLK5 inh, Thrombin inh, STAT3 act-1, FXIa inh 1536, FXIIa inh)
Cc1cc(C(=O)N/N=C/c2cccc([N+](=O)[O-])c2O)n[nH]1	none
CN(C)C(=O)N1CCC(C(=O)NCc2cccs2)CC1	STAT3 act-1 145 | STAT3 act-2 inactive | NFkB act 2 inactive | STAT1 act inactive
CC(C)c1ccc(NC(=O)c2cccnc2)cc1	none
COc1cccc(NC(=S)N(CCCN2CCN(C)CC2)Cc2ccco2)c1	none
CCCCNC(=O)c1cc2cc(CC)ccc2[nH]1	none (no result: STAT3 act-1)
CN(c1ccccc1C(=O)N1CCCC1)S(C)(=O)=O	none
Cc1ccc(C(C(=O)NC2CCCCC2)N(C(=O)c2csnn2)C2CC2)cc1 (stereo unspecified)	none (no result: KLK5 inh, Thrombin inh, STAT3 act-1, FXIa inh 1536, FXIIa inh)
O=C(NNC(=O)c1ccc(Cl)cc1Cl)c1csc(-c2cccnc2)n1	none (no result: STAT3 act-1)
CCN(CCn1cccn1)C(=O)CCc1nnc(C2(c3ccc(Cl)cc3)CCC2)o1	none
CCN(CC)CCCN1CC(=O)N2[C@@H](Cc3c([nH]c4ccccc34)C2(C)C)C1=O	none (no result: KLK5 inh, Thrombin inh, STAT3 act-1, FXIa inh 1536, FXIIa inh)
COCCn1c(SCC(=O)Nc2ccc(F)cc2)nc2c([nH]c3ccccc32)c1=O	none (no result: KLK5 inh, Thrombin inh, STAT3 act-1, FXIa inh 1536, FXIIa inh)
N#C/C(=C(/O)CSc1ncn[nH]1)c1nc2ccccc2[nH]1	STAT3 act-1 142.9 | STAT3 act-2 151.8 | NFkB act 2 inactive | STAT1 act inactive
CCN(CC)c1ncnc2c1[nH]c1ccccc12	AHR activator 65
COc1ccc(C2CC3(CC(C)(C)NC(=O)N3)Oc3cc(O)ccc32)cc1 (stereo unspecified)	STAT3 act-1 211 | STAT3 act-2 176 | NFkB act 2 inactive | STAT1 act inactive
COc1ccc(/C=C/C(=O)c2cc(F)ccc2OC(=O)c2ccccc2C)cc1OC	STAT3 act-1 143 | STAT3 act-2 inactive | NFkB act 2 156 | STAT1 act inactive
Cc1ccccc1C1c2[nH]c3ccccc3c2CCN1CCCn1cccn1 (stereo unspecified)	STAT3 act-1 152 (no result: KLK5 inh) | STAT3 act-2 148 | NFkB act 2 inactive | STAT1 act inactive
CN(C)C(=O)N1CCCC(C(=O)NCc2cccs2)C1 (stereo unspecified)	none
O=C(CCc1ccc(S(=O)(=O)N2CCOCC2)cc1)OCc1nc2ccccc2s1	STAT3 act-1 142 | STAT3 act-2 147 | NFkB act 2 122 | STAT1 act 136
Oc1ccccc1-c1cc(-c2ccccc2)no1	STAT3 act-1 161.7 | STAT3 act-2 175.2 | NFkB act 2 124.2 | STAT1 act inactive
C/C(=N\NC(=O)CCCOc1ccc(Cl)cc1C)c1ccc(C)o1	none
COc1ccc(-n2nc(C(=O)Nc3ccc4c(c3)OCO4)c3ccccc3c2=O)cc1	none
CC1=CCC2C(=O)N(CCc3c[nH]c4ccccc34)C(=O)C2C1 (stereo unspecified)	STAT3 act-1 142 | STAT3 act-2 inactive | NFkB act 2 inactive | STAT1 act inactive
N#Cc1c(C(F)(F)F)cc(-c2ccc(Cl)c(Cl)c2)nc1SCCN1CCOCC1	STAT3 act-1 160, AHR activator 65 | STAT3 act-2 146 | NFkB act 2 inactive | STAT1 act inactive
S=C(NCc1cccs1)NCC1CCCO1 (stereo unspecified)	Thrombin inh 60.1 (no result: AHR activator)
Cc1nc2sc(C(=O)Nc3ccccc3Cc3ccccc3)c(C)c2c(=O)[nH]1	none (no result: STAT3 act-1)
Cc1ccc2nc(-c3ccccc3)cc(C(=O)NCC(c3ccco3)N(C)C)c2c1 (stereo unspecified)	none (no result: KLK5 inh, Thrombin inh, STAT3 act-1, FXIa inh 1536, FXIIa inh)
Cc1ccc(Nc2nnc(SC/C(O)=C(\C#N)c3nc4ccccc4[nH]3)s2)c(C)c1	STAT3 act-1 144.7, AHR activator 55.0 | STAT3 act-2 150.9 | NFkB act 2 inactive | STAT1 act inactive
